High-throughput results deposited in PubChem BioAssay by The Scripps Research Institute Molecular Screening Center.
Compounds with a hit are over-represented: about 2.2% of the library has one in this group of screens.
SIAE primary = inhibitors of human sialic acid acetylesterase SIAE. Q9HAT2. SIAE FP-Rh probe binding, fluorescence polarization. inhibition, % at 9.66 µM. hit rate 0.69% among 370,000;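 active = inhibition above a cutoff: mean of compounds within the control limits plus 3 SD of those, cut at about 17% in these data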;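 note: 0% = plate median of compound wells and 100% = probe without SIAE protein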
mABHD4 FP = inhibitors of mouse ABHD4. Q8VD66. purified mABHD4, FP-Rh probe fluorescence polarization. inhibition, % at 8.92 µM. hit rate 0.54% among 370,000. AID 720543;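 active = inhibition exceeding the mean over every tested compound plus 3 SD, cut at about 30% in these data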;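 note: 0% = plate median of compound wells and 100% = S159A mutant with DMSO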
Target sequence (Q8VD66 whole entry, looked up): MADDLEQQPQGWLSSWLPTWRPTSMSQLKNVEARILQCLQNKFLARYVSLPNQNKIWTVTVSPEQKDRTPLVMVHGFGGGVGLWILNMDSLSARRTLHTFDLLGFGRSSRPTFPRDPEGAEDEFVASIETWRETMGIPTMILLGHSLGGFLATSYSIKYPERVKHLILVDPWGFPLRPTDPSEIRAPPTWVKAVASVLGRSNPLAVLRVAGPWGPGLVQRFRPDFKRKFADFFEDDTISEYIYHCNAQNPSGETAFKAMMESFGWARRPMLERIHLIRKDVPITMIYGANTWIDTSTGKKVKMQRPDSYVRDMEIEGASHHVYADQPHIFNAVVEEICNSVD
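Assay system: Wild-type mouse ABHD4 protein | Medium: HEPES pH 7.0 buffer, 150 mM NaCl, 0.01% Pluronic F-127 | Incubation: Enzyme–compound pre-incubation 45 min, then probe 60 min, both 25 °C | Technique: Fluorescence polarization with parallel and perpendicular emission, 525/598 nm | Evaluation: % inhibition of FP-Rh probe binding versus controls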
TCR CD3 inh = blocks the human TCR-CD3 interaction. hit rate 0.37% among 360,000. AID 651800. TAMRA-labeled TCR probe fluorescence, biochemical. inhibition, % at 9.4 µM; in the data active = inhibition above about 19%;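 note: recombinant mutant TCR 2C K166C tagged with TAMRA read by polarization; 0% = receptor in buffer alone and 100% = receptor with positive control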
TDP2 inh = TDP2 (human) inhibition, absorbance primary screen. inhibition, % at 12.8 µM. recombinant TDP2, T5PNP hydrolysis, p-nitrophenol absorbance 415 nm. O95551. hit rate 0.34% among 370,000;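 active = inhibition above the mean of all tested compounds plus 3 SD, set per campaign, cut at about 25% in these data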;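 note: 0% = DMSO with enzyme and 100% = buffer with substrate but no TDP2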
Target sequence (O95551 whole entry, looked up): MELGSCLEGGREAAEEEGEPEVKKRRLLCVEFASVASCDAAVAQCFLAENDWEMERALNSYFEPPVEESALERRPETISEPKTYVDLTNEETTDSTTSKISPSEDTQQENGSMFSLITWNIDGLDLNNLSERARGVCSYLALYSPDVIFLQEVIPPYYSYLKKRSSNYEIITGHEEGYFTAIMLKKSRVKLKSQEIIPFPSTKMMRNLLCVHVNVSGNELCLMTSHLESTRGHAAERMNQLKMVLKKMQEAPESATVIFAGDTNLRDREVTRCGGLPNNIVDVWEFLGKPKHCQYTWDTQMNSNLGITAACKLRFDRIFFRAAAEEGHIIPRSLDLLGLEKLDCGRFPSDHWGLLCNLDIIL
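Assay system: Recombinant human TDP2 | Quantity: 120 nM TDP2 per well | Incubation: 2 h at 37 °C | Signal: Epi absorbance | Evaluation: Percent inhibition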
LEDGF integ inh = blocks HIV-1 LEDGF/p75-dependent DNA integration; TR-FRET IN-LEDGF/p75 DNA integration, Eu/Cy5; inhibition, % at 3.7 µM; hit rate 0.64% among 370,000;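 active = inhibition above the screen-wide mean plus 3 SD, cut at about 13% in these data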;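 note: signal is the Cy5 over europium emission ratio at 671 and 618 nm; 0% = plate median of compound wells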
HTRA1 inh = HTRA1 (human) protease inhibition; Q92743; recombinant HTRA1, FP-rhodamine activity-based probe, fluorescence polarization; inhibition, % at 5.96 µM; hit rate 0.5% among 340,000; AID 504803; in the data active = inhibition above about 36%;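 note: 0% = enzyme with DMSO and 100% = wells lacking enzyme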
IN multimer up = counter-screen for LEDGF/p75 integration inhibitors: HIV-1 integrase multimerization activators; TR-FRET HIV-1 integrase multimerization, biochemical; shares compounds with LEDGF integ inh; activation, % at 7.7 µM; hit rate 17% among 2,000; in the data active = activation above about 8.9%
TR-FRET interf = counter-screen for LEDGF/p75 integration inhibitors: TR-FRET optical interference; inhibition, % at 7.7 µM; 2,000 tested, under 10 active; shares compounds with LEDGF integ inh; AID 1053135; TR-FRET optical interference counterscreen, HIV-1 IN multimerization;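 active = inhibition above the mean over all tested compounds plus 3 SD, which no compound reached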;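 note: 0% = integrase with antibodies and DMSO and 100% = antibodies without integrase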
IN-LEDGF confirm = confirmation of HIV-1 LEDGF/p75-dependent integration inhibitors; shares compounds with LEDGF integ inh; TR-FRET LEDGF/p75-dependent HIV-1 integration, biochemical; inhibition, % at 3.7 µM; hit rate 36% among 2,000; in the data active = inhibition above about 14%
* = called active by the depositor; . = no result shown.

SMILES | SIAE primary | mABHD4 FP | TCR CD3 inh | TDP2 inh | LEDGF integ inh | HTRA1 inh | IN multimer up | TR-FRET interf | IN-LEDGF confirm
Cn1c(SCC(=O)N2CCOCC2)nnc1-c1cnccn1 | -0.9 | -0.9 | -4.8 | 7.8 | 20.4* | -0.5 | -0.1 | 0.3 | 4.1
S=c1[nH]nc(-c2ccccc2)n1/N=C/C=C/c1ccco1 | 8.8 | 26.8 | 4.9 | 3.0 | 13.9* | 13.5 | 0.9 | -4.5 | 16.1*
Cc1ccc(NC(=O)/C(=C\c2ccc([N+](=O)[O-])cc2)NC(=O)c2ccccc2)cc1 | -15.8 | -9.9 | -2.0 | -1.3 | -3.4 | -6.8 | . | . | .
CCCC(CCC)=NNc1ccc(S(=O)(=O)Nc2ccccc2OC)cc1[N+](=O)[O-] | -0.8 | 2.9 | 8.7 | 7.6 | -1.1 | -4.7 | . | . | .
C=CCN(CC#Cc1ccccc1)CC1CC1 | 4.5 | -3.7 | . | 7.0 | -0.5 | . | . | . | .
COc1ccc(CNC(=O)C2CCCN(c3nccc(C)n3)C2)cc1 (configuration not stated) | 1.2 | 1.0 | -0.5 | 14.7 | 22.9* | 3.6 | 0.2 | -1.2 | 0.5
CN=C1S/C(=C/c2cc(C)n(-c3ccc(Cl)cc3F)c2C)C(=O)N1C | 0.3 | -4.2 | . | -5.7 | 1.9 | . | . | . | .
O=[N+]([O-])c1ccc2c(c1)nc1n2CCN(c2ccccc2)C1 | -3.9 | 2.2 | 1.1 | -2.1 | 16.8* | -24.7 | 0.2 | -0.9 | 7.4
CCOC(=O)C1=C(C)N(c2ccccc2)C(=O)/C1=C\c1cccs1 | 1.9 | 5.3 | -1.4 | 14.5 | -1.2 | -6.0 | . | . | .
O=C(COC(=O)C1CCN(S(=O)(=O)c2ccc3c(c2)OCCO3)CC1)NC1CCS(=O)(=O)C1 (configuration not stated) | 1.4 | 3.6 | 2.9 | -2.6 | 81.0* | -3.9 | -0.2 | 1.3 | 1.4
Oc1[nH]c2ccccc2c1N=Nc1nc(Nc2ccccc2)nc(N2CCOCC2)n1 | -10.8 | -2.8 | -5.1 | 20.0 | 0.9 | -11.3 | . | . | .
CCOC(=O)c1c2ccc(OCC(=O)N/N=C/c3ccc(C)cc3)cc2n2ccccc12 | 7.5 | 11.4 | 3.5 | 16.1 | 2.1 | 1.7 | . | . | .
O=C(Nc1nc(-c2ccco2)c(-c2ccco2)s1)C1CCC1 | 1.8 | 13.2 | -4.5 | 7.1 | 17.1* | 9.6 | 1.8 | -9.2 | 20.9*
CCN(CC(=O)Nc1ccc(NC(C)=O)cc1)C(=O)c1ccc(S(=O)(=O)N2CCCC2)cc1 | 12.2 | 2.2 | 1.7 | 12.3 | -0.4 | 9.6 | . | . | .
COc1ccc(N(CC(=O)Nc2cccc(N(C)S(C)(=O)=O)c2)S(=O)(=O)c2ccccc2)cc1Cl | -15.0 | -17.1 | -2.1 | -1.4 | 43.8* | -21.5 | 2.3 | -8.2 | -2.8
CCc1c(-c2ccc(OC)cc2)ncn1CCc1ccccc1OC | 1.0 | 8.1 | 7.8 | -4.6 | 2.9 | . | . | . | .
CC(=O)N(C)C1=C(O)c2ccccc2C(=O)C1=O | 12.2 | 4.8 | -3.5 | 5.4 | 1.2 | 4.4 | . | . | .
COc1ccc(CC(=O)Nc2ccc(S(=O)(=O)Nc3cc(C)on3)cc2)cc1OC | -7.4 | -0.2 | 0.7 | -2.8 | 1.1 | -7.8 | . | . | .
CCOC(=O)CC[C@@H]1CC[C@]2(CCCN(C(=O)C3CCCCC3)C2)O1 | 4.1 | 0.4 | . | 7.1 | -3.6 | . | . | . | .
O=C(NC(=S)Nc1cccc([N+](=O)[O-])c1)C1CCCC1 | 0.6 | 2.6 | 2.7 | 13.9 | 88.2* | -14.1 | -2.4 | 12.3 | 3.5
C/C(C=Nn1c(-c2ccc(F)cc2)n[nH]c1=S)=C/c1ccco1 | 1.2 | 14.2 | . | -4.8 | 14.6* | . | -0.3 | 1.4 | 9.4
Cc1cccc2c1NC(=O)/C2=C\C(=O)c1cccs1 | 5.1 | 13.3 | 6.4 | -0.4 | -0.7 | -3.7 | . | . | .
O=C(O)c1cccc(Cl)n1 | 1.0 | -2.6 | 4.7 | 3.9 | 82.8* | 3.1 | 1.6 | -8.1 | -4.5
O=C(N/N=C/c1cccc(F)c1)c1cc(-c2ccco2)nc2ccccc12 | 4.4 | 2.9 | 13.4 | 3.6 | 19.9* | 1.2 | 21.2* | -106.8 | 49.1*
Cc1cc(=O)n2[nH]c(-c3ccsc3-n3c(C)ccc3C)cc2n1 | -5.2 | 13.4 | 15.7 | -0.1 | 27.8* | 30.0 | 25.2* | -126.7 | 50.0*
SMILES | SIAE primary | mABHD4 FP | TCR CD3 inh | TDP2 inh | LEDGF integ inh | HTRA1 inh | IN multimer up | TR-FRET interf | IN-LEDGF confirm
Cc1ccc(NC(=O)CNCC2CCCCC2)cc1S(=O)(=O)N(C)C | 6.2 | 8.2 | 0.9 | 6.7 | 31.9* | -5.5 | -0.3 | 1.3 | -15.3
Cc1oc(C)c2c(=O)ccc3c(c12)OC(N)=C(C#N)C3c1ccccc1 (configuration not stated) | 6.4 | 14.9 | -9.3 | -16.9 | 15.0* | 24.0 | -2.0 | 7.1 | 7.7
O=C(NCc1n[nH]c(=S)n1-c1ccccc1)c1ccco1 | 2.8 | 4.3 | 1.5 | 7.0 | 14.9* | 0.3 | -0.4 | 2.2 | -7.9
C=CCn1c(SCC(=O)Nc2cc(C)on2)nnc1-c1ccccc1OC | 4.9 | 1.0 | -4.7 | -5.1 | -1.4 | 3.3 | . | . | .
COc1ccc2c(CCN3C(=O)c4ccccc4C3=O)c(-c3c(CCN4C(=O)c5ccccc5C4=O)c4ccccc4n3C(=O)OC(C)(C)C)[nH]c2c1 | -4.7 | -9.2 | . | 13.8 | -0.5 | . | . | . | .
CC(C)C1=Nc2cccc3cccc(c23)N1 | 11.4 | 16.0 | 12.2 | 0.9 | 2.0 | 26.3 | . | . | .
CN(C(=O)c1ccccc1OCc1ccc(F)cc1)c1c(N)n(Cc2ccccc2)c(=O)[nH]c1=O | -3.0 | 1.1 | -12.2 | 3.2 | 54.5* | -0.5 | -1.3 | 6.5 | -5.0
CC(=O)NNc1nc2ccccc2s1 | 6.9 | 11.0 | -1.0 | 0.4 | -2.7 | 2.5 | . | . | .
Cc1cc(Nc2nc3ccccc3nc2Cl)n(-c2ccc([N+](=O)[O-])cc2)n1 | 6.9 | 1.5 | 0.4 | -9.7 | 81.7* | -13.9 | 0.5 | -2.4 | -1.1
CCOC(=O)N1CCN(S(=O)(=O)c2ccc(C(=O)Nc3nc4ccccc4s3)cc2)CC1 | 0.1 | 3.4 | -1.2 | -5.4 | -2.6 | 2.3 | . | . | .
O=C(N/N=C/c1ccc(-c2ccccc2[N+](=O)[O-])o1)c1cncc(Br)c1 | -0.5 | 1.1 | 4.5 | 15.7 | 0.2 | 8.5 | . | . | .
